Drawing on article PMC3426361 (Journal of biomolecular screening, 2010), this text covers kon for 1 substance.

The target of this data set is TDP-43 (Homo sapiens, UniProt Q13148). In words: Association and dissociation rates of bt-TAR-32 and bt-TG6 binding to TDP-43. Conditions: slope of kobs vs ligand concentration; arithmetic mean ± SEM, 3 determinations. A digest of the protocol: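 GST-tagged TDP-43 (5 ng/mL, 40 pM) on anti-GST beads (10 μg/mL, preincubated) added at staggered times to biotinylated oligonucleotide (0.25–6.0 nM) prebound 30 min RT to streptavidin donor beads (10 μg/mL). Buffer: 25 mM Tris pH 7.4, 0.1% BSA, 0.1% Triton X-100. AlphaScreen signal read together at end, dark, RT. kobs from one-site exponential association fits per concentration.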
TDP-43, sequence (Q13148 whole entry): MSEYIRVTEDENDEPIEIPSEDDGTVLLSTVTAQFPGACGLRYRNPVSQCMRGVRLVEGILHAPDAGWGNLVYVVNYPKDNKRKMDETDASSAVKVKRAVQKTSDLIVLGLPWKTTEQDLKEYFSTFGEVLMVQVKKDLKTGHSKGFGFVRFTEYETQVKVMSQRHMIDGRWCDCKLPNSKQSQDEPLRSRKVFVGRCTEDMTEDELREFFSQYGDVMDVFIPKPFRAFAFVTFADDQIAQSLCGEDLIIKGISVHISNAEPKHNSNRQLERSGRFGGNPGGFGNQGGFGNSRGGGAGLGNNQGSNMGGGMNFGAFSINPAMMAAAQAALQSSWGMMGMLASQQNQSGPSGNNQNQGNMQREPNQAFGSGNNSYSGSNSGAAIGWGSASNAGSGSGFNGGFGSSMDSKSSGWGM

Consider “5′-CTGCTTTTTGCCTGTACTGGGTCTCTGTGGTT-3′ (DNA CTGCTTTTTGCCTGTACTGGGTCTCTGTGGTT; chemistry not given here) [TAR-32]”, for which the kon stood at 2.4 ± 0.93 µmol⁻¹ min⁻¹.
